Read-outs that look alike come from different tables or passages of the source.
Columns and labels:
[1] = test system: DU-145 prostate cancer cells; experiment: Trypan blue exclusion cell viability assay; type: cell-based, human; conditions: for EC100: read-out: EC100 values in DU-145 cells, trypan blue exclusion, 72 h, mean ± SEM
Procedure, shortened: (§1)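 Seeding 24 h ahead was DU-145 at 6,000 cells/well in DMEM and PC-3 at 6,500 cells/well in RPMI-1640, both with 10% FBS and 1% penicillin/streptomycin. Compounds were added from DMSO stocks (0.2% final DMSO) for 72 h, in quadruplicate. Cells were trypsinized, washed in calcium-free PBS, resuspended in PBS and counted by automated trypan blue exclusion. EC50 came from ≥6 concentrations bracketing a preliminary estimate; 3 independent experiments.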

[2] = test system: PC-3 prostate cancer cells; experiment: Trypan blue exclusion cell viability assay; type: cell-based, human; conditions: for EC100: read-out: EC100 values in PC-3 cells, trypan blue exclusion, 72 h, mean ± SEM
Procedure, shortened: as §1

[3] = Trypan blue exclusion cell viability assay on normal cells, 72 h; type: cell-based, human; conditions: human, HIFF (human infant foreskin fibroblasts)
Procedure, shortened: (§2)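 HIFF fibroblasts (infant foreskin, donor-consented) were kept in DMEM with 10% FBS and 1% penicillin/streptomycin at 37°C and 5% CO2, seeded at 6,000 cells/well 24 h ahead. Cells were treated for 72 h at 50 μM or at single lower concentrations (0.2% final DMSO), in quadruplicate. Cells were trypsinized, washed in calcium-free PBS, resuspended in PBS, and viability was scored by automated trypan blue exclusion.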

[4] = test system: DU-145 prostate cancer cells; experiment: Alamar Blue cell viability assay; type: cell-based; conditions: Homo sapiens, DU-145, read-out: EC50 value in Alamar Blue
Procedure, shortened: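 DU-145 cells were grown in DMEM with 10% FBS and 1% penicillin/streptomycin at 37°C and 5% CO2, then seeded at 6,000 cells/well 24 h before treatment. Compounds were added from DMSO stocks to 0.2% final DMSO for 72 h, in quadruplicate. After PBS wash, wells got Alamar Blue for 6 h; fluorescence ex 530/em 590 nm. EC50 fitted from ≥6 concentrations.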

[5] = test system: DU-145 prostate cancer cells; experiment: Crystal violet cell viability assay; type: cell-based, human; conditions: crystal violet staining, even at non-cytotoxic concentrations
Procedure, shortened: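 DU-145 cells were seeded at 6,000 cells/well in DMEM/10% FBS 24 h ahead and exposed to compound for 72 h (0.2% final DMSO), in quadruplicate. Cells were fixed in 4% formaldehyde at 4°C for 30 min, washed with MeOH:AcOH 3:1, then 80% MeOH, and stained with 0.1% crystal violet for 1 h at room temperature. Stain was dissolved in 10% AcOH; A570 read against untreated control.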

B12 cells = conditions: 3 h incubation, ref 70 (Liu et al); cited from earlier work
[6] = test system: HIFF (human infant foreskin fibroblasts) normal cells; experiment: Trypan blue exclusion cell viability assay on normal cells, 72 h; type: cell-based; conditions: 50 μM flavonol, mean ± SEM
Procedure, shortened: as §2

[7] = Homo sapiens, DU-145, 72 h, read-out: EC50 values in DU-145 cells, trypan blue exclusion, 72 h, mean ± SEM
[8] = read-out: EC100 - EC50 values in DU-145 cells, difference between EC100 and EC50, mean ± SEM
[9] = Homo sapiens, PC-3, 72 h, read-out: EC50 values in PC-3 cells, trypan blue exclusion, 72 h, mean ± SEM
[10] = Homo sapiens, PC-3, read-out: EC100 - EC50 values in PC-3 cells, difference between EC100 and EC50, mean ± SEM
[11] = Homo sapiens, DU-145, read-out: EC100 - EC50 values in DU-145 cells, difference between EC100 and EC50, mean ± SEM
[12] = read-out: EC100 - EC50 values in PC-3 cells, difference between EC100 and EC50, mean ± SEM
[13] = read-out: EC50 values in DU-145 cells, trypan blue exclusion, 72 h, mean ± SEM

Row | Compound | EC50 [1, 7] [µM] | EC50 [1, 8] [µM] | EC50 [2, 9] [µM] | EC50 [2, 10] [µM] | EC50 [1, 11] [µM] | EC50 [2, 12] [µM] | EC50 [1, 13] [µM] | EC50 [4] [µM] | EC50 ([2]; read-out: EC50 values in PC-3 cells, trypan blue exclusion, 72 h, mean ± SEM) [µM] | EC100 ([1]; Homo sapiens, DU-145, 72 h) [µM] | EC100 ([2]; Homo sapiens, PC-3, 72 h) [µM] | viability at 72 h, 50 μM [3] [%] | maximum achievable cell viability compared to the control [5] [%] | MTT reduced more than the control (B12 cells) [%] | % Viability of HIFF (50 μM) [6]
1 | O=c1c(O)c(-c2cccc(I)c2)oc2cc(O)cc(O)c12 [5c, 3,5,7-Trihydroxy-2-(3-iodophenyl)-4H-chromen-4-one] | 14.5 ± 1.02 |  | 10.5 ± 0.72 |  | 10.1 ± 0.84 | 9 ± 1.06 |  |  |  |  |  | 46.8 ± 2.48 |  |  | 
2 | O=C(c1ccccc1)c1cccc(-c2oc3cc(O)cc(O)c3c(=O)c2O)c1 [5a, 2-(3-Benzoylphenyl)-3,5,7-trihydroxy-4H-chromen-4-one] | 14.8 ± 0.71 |  | 9.31 ± 0.58 |  | 5.62 ± 5.5 | 8.55 ± 2.06 |  |  |  |  |  | 34.8 ± 0.2 |  |  | 
3 | O=c1c(O)c(-c2ccc(-c3ccccc3)cc2)oc2cc(O)cc(O)c12 [8d, 2-[(1,1′-Biphenyl)-4-yl]-3,5,7-trihydroxy-4H-chromen-4-one] | 5.57 ± 0.6 |  | 5.4 ± 0.63 |  | 6.86 ± 0.18 | 3.35 ± 0.93 |  |  |  |  |  | 34.4 ± 3.67 |  |  | 
4 | O=C(c1ccccc1)c1ccc(-c2oc3cc(O)cc(O)c3c(=O)c2O)cc1 [5b, 2-(4-Benzoylphenyl)-3,5,7-trihydroxy-4H-chromen-4-one] | 16.6 ± 0.7 |  | 9.97 ± 0.36 | 12.3 ± 0.99 | 24.4 ± 1.1 |  |  |  |  | 41 ± 2.18 | 22.3 ± 0.91 | 32.3 ± 2.92 |  |  | 
5 | O=c1c(O)c(-c2cccc(-c3ccccc3)c2)oc2cc(O)cc(O)c12 [8c, 2-[(1,1′-Biphenyl)-3-yl]-3,5,7-trihydroxy-4H-chromen-4-one] | 6.33 ± 0.58 |  | 6.35 ± 0.26 |  | 11.7 ± 1.11 | 4.98 ± 1.54 |  |  |  |  |  | 34.6 ± 2.74 |  |  | 
6 | O=c1c(-c2ccc(O)cc2)coc2cc(O)cc(O)c12 [genistein] |  |  |  |  |  |  |  |  |  |  |  |  |  | 60 | 
7 | O=c1c(O)c(-c2ccc(O)c(O)c2)oc2cc(O)cc(O)c12 [Quercetin, reference compound] | 39.1 | 46.3 ± 8.55 | 32.9 |  |  | 44.3 ± 4.29 | 39.1 ± 2.87 | 55.1 | 32.9 ± 4.1 | 85.4 ± 6.11 | 77.1 ± 3.4 | 84.5 ± 2.21 |  |  | least inhibitory

Now from value to molecule, other results behind:

Row | EC50 [1, 7] [µM] | EC50 [1, 8] [µM] | EC50 [2, 9] [µM] | EC50 [2, 10] [µM] | EC50 [1, 11] [µM] | EC50 [2, 12] [µM] | EC50 [1, 13] [µM] | EC50 [4] [µM] | EC50 ([2]; read-out: EC50 values in PC-3 cells, trypan blue exclusion, 72 h, mean ± SEM) [µM] | Compound | EC100 ([1]; Homo sapiens, DU-145, 72 h) [µM] | EC100 ([2]; Homo sapiens, PC-3, 72 h) [µM] | viability at 72 h, 50 μM [3] [%] | maximum achievable cell viability compared to the control [5] [%] | MTT reduced more than the control (B12 cells) [%] | % Viability of HIFF (50 μM) [6]
8 | 25.9 ± 0.59 | 20.5 ± 0.46 | 17.1 ± 1.29 | 26.8 ± 5.31 |  |  |  |  |  | O=c1c(O)c(-c2ccccc2)oc2cc(O)cc(O)c12 [5f, Galangin, reference compound] | 46.4 ± 3.92 | 43.9 ± 4.14 | 48 ± 1.38 |  |  | 
9 | 14.3 ± 0.53 | 9.45 ± 1.89 | 9.89 ± 1.24 | 10.5 ± 3.29 |  |  |  |  |  | Cc1ccc(-c2oc3cc(O)cc(O)c3c(=O)c2O)cc1 [5e, 3,5,7-Trihydroxy-2-(p-tolyl)-4H-chromen-4-one] |  |  | 37.5 ± 2.27 |  |  | 
10 | 38.4 ± 1.94 | 36 ± 2.02 | 33.3 ± 2.96 | 24.3 ± 4.63 |  |  |  |  |  | O=c1c(O)c(-c2ccc(O)cc2)oc2cc(O)cc(O)c12 [Kaempferol, reference compound] | 74.4 ± 0.83 | 57.6 ± 6.4 | 73.8 ± 1.38 |  |  | 
11 | 7.51 ± 0.27 |  | 4.13 ± 0.16 |  | 2.33 ± 2.05 | 6.21 ± 0.59 |  |  |  | O=c1c(O)c(-c2ccc(I)cc2)oc2cc(O)cc(O)c12 [5d, 3,5,7-Trihydroxy-2-(4-iodophenyl)-4H-chromen-4-one] |  |  | 34.8 ± 0.99 |  |  | 
12 | 19.8 | 19.4 ± 2.02 | 14.9 ± 0.78 | 19.3 ± 2.1 |  |  | 19.8 ± 0.5 | 30.1 |  | COc1ccc(-c2oc3cc(O)cc(O)c3c(=O)c2O)cc1 [Kaempferide, reference compound] | 39.2 ± 0.87 | 34.2 ± 1.66 | 52.2 ± 1.17 | < 50 |  | 

— article PMC4091967 (International Journal of Oncology, 2014)
